Test results as given in ChEMBL document CHEMBL4699647, “Targeting the Allosteric Pathway That Interconnects the Core-Functional Scaffold and the Distal Phosphorylation Sites for Specific Dephosphorylation of Bcl-2” (J Med Chem, 2020).
Calls of active or inactive are those of the source. The rule behind the calls is not given here.

Key:
[1] = target: T1, Apoptosis regulator Bcl-2 (Homo sapiens, UniProt P10415); test: Inhibition of FAM-Bim peptide binding to human full-length N-terminal His6-tagged Bcl2 (2 to 206 residues) expressed in Escherichia coli S12 extract measured after 30 mins by fluorescence polarization assay
T1 sequence (P10415 whole entry, the tested form may be a part): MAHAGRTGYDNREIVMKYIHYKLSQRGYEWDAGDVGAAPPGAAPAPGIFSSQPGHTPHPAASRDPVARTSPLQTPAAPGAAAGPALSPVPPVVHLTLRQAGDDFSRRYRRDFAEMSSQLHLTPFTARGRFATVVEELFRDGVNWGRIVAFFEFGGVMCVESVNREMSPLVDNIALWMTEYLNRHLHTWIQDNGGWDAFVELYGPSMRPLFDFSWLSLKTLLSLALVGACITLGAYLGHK

[2] = Inhibition of FAM-Bim peptide binding to human full-length N-terminal His6-tagged Bcl2 R106A/R109A mutant expressed in Escherichia coli S12 extract measured after 30 mins by fluorescence polarization assay
Bcl-2-like protein 1 [3] = target: T2, Bcl-2-like protein 1 (Homo sapiens, UniProt Q07817); test: Inhibition of FAM-Bim peptide binding to Bcl-xl (unknown origin) measured after 30 mins by fluorescence polarization assay
T2 sequence (Q07817 whole entry): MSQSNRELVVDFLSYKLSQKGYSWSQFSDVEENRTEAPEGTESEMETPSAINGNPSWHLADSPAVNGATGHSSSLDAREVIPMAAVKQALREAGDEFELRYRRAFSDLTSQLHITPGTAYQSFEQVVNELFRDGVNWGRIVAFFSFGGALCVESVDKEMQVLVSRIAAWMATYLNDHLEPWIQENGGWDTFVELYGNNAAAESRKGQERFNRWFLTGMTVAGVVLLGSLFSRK

[4] = target: Induced myeloid leukemia cell differentiation protein Mcl-1 (Homo sapiens, UniProt Q07820); test: Inhibition of FAM-Bim peptide binding to MCl1 (unknown origin) measured after 30 mins by fluorescence polarization assay
Sequence of Induced myeloid leukemia cell differentiation protein Mcl-1 (Q07820 whole entry): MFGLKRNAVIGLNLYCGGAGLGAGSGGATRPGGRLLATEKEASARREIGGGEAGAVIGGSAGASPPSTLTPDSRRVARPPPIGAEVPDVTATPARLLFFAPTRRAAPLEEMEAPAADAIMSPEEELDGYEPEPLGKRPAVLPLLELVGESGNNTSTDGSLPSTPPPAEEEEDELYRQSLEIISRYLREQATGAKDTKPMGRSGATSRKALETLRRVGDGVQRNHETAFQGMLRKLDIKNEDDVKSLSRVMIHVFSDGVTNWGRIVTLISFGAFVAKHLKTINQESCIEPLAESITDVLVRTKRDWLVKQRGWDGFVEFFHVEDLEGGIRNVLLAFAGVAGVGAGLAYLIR

HL-60 = test: Induction of apoptosis in human HL-60 cells measured after 48 hrs by FITC-Annexin V/PS staining based; format: functional, cell-based; conditions: HL-60, 48 h
OCI-AML-3 = test: Induction of apoptosis in human OCI-AML-3 cells measured after 48 hrs by FITC-Annexin V/PS staining based; format: functional, cell-based; conditions: OCI-AML-3, 48 h
KG-1 = test: Induction of apoptosis in human KG-1 cells measured after 48 hrs by FITC-Annexin V/PS staining based; format: functional, cell-based; conditions: KG-1, 48 h
MCF7 = test: Induction of apoptosis in human MCF7 cells measured after 48 hrs by FITC-Annexin V/PS staining based; format: functional, cell-based; conditions: MCF7, 48 h
[5] = target: T1, Apoptosis regulator Bcl-2; test: Induction of BCl-2 dephosphorylation in human OCI-AML-3 cells at 5 to 10 uM measured after 24 hrs by coimmunoprecipitation method; format: cell-based; conditions: dose microM 5-10, time 24.0 hrs
How it was run: (§1)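 Cells treated for 24 h, then lysed in 1% CHAPS buffer. 500 μg total protein precleared with protein A-Sepharose, incubated overnight with 5 μg specific antibody, captured on protein A-Sepharose or G-agarose, then immunoblotted. Bax/Bcl-2 complex, pBcl-2 (Ser70) and total Bcl-2 read out; n = 3 independent samples.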

[6] = target: T1, Apoptosis regulator Bcl-2; test: Induction of BCl-2 dephosphorylation in human OCI-AML-3 cells assessed as increase in Bax expression at 5 to 10 uM measured after 24 hrs by coimmunoprecipitation method; format: cell-based; conditions: dose microM 5-10, time 24.0 hrs; how it was run: as §1
[7] = target: T1, Apoptosis regulator Bcl-2; test: Induction of BCl-2 dephosphorylation in human HL-60 cells at 5 to 10 uM measured after 24 hrs by coimmunoprecipitation method; format: cell-based; conditions: dose microM 5-10, time 24.0 hrs; how it was run: as §1
[8] = target: T1, Apoptosis regulator Bcl-2; test: Induction of BCl-2 dephosphorylation in human HL-60 cells assessed as increase in Bax expression at 5 to 10 uM measured after 24 hrs by coimmunoprecipitation method; format: cell-based; conditions: dose microM 5-10, time 24.0 hrs; how it was run: as §1
[9] = Binding affinity to human full-length N-terminal His6-tagged Bcl2 R106A/R109A mutant expressed in Escherichia coli S12 extract by isothermal titration calorimetry
[10] = Binding affinity to human full-length N-terminal His6-tagged prephosphorylated Bcl2 R106A/R109A mutant expressed in Escherichia coli S12 extract by isothermal titration calorimetry
[11] = target: T1, Apoptosis regulator Bcl-2; test: Induction of BCl-2 dephosphorylation in human HL-60 cells at 1 to 5 uM measured after 24 hrs by coimmunoprecipitation method; format: cell-based; conditions: dose microM 1-5, time 24.0 hrs; how it was run: as §1
[12] = target: T1, Apoptosis regulator Bcl-2; test: Induction of BCl-2 dephosphorylation in human HL-60 cells assessed as increase in Bax expression at 1 to 5 uM measured after 24 hrs by coimmunoprecipitation method; format: cell-based; conditions: dose microM 1-5, time 24.0 hrs; how it was run: as §1
[13] = target: T1, Apoptosis regulator Bcl-2; test: Induction of BCl-2 dephosphorylation in human OCI-AML-3 cells at 1 to 5 uM measured after 24 hrs by coimmunoprecipitation method; format: cell-based; conditions: dose microM 1-5, time 24.0 hrs; how it was run: as §1
[14] = target: T1, Apoptosis regulator Bcl-2; test: Induction of BCl-2 dephosphorylation in human OCI-AML-3 cells assessed as increase in Bax expression at 1 to 5 uM measured after 24 hrs by coimmunoprecipitation method; format: cell-based; conditions: dose microM 1-5, time 24.0 hrs; how it was run: as §1
[15] = Resistance ratio of EC50 for induction of apoptosis in human HL-60 cells to EC50 for Induction of apoptosis in human KG-1 cells; format: functional
[16] = Resistance ratio of EC50 for induction of apoptosis in human OCI-AML-3 cells to EC50 for Induction of apoptosis in human KG-1 cells; format: functional
[17] = Resistance ratio of EC50 for induction of apoptosis in human HL-60 cells to EC50 for Induction of apoptosis in human MCF7 cells; format: functional
[18] = Resistance ratio of EC50 for induction of apoptosis in human OCI-AML-3 cells to EC50 for Induction of apoptosis in human MCF7 cells; format: functional
[19] = target: T1, Apoptosis regulator Bcl-2; test: Effect on Bcl2 phosphorylation in human HL-60 cells by Western blot analysis
[20] = target: T1, Apoptosis regulator Bcl-2; test: Binding affinity to human full-length N-terminal His6-tagged Bcl2 (2 to 206 residues) expressed in Escherichia coli S12 extract after 30 mins using FAM-labelled compound by fluorescence polarization assay
[21] = target: T1, Apoptosis regulator Bcl-2; test: Binding affinity to human full-length N-terminal His6-tagged prephosphorylated Bcl2 (2 to 206 residues) expressed in Escherichia coli S12 extract after 30 mins using FAM-labelled compound by fluorescence polarization assay
[22] = Binding affinity to human full-length N-terminal His6-tagged Bcl2 R106A/R109A mutant expressed in Escherichia coli S12 extract after 30 mins using FAM-labelled compound by fluorescence polarization assay
[23] = Binding affinity to human full-length N-terminal His6-tagged prephosphorylated Bcl2 R106A/R109A mutant expressed in Escherichia coli S12 extract after 30 mins using FAM-labelled compound by fluorescence polarization assay
[24] = target: T1, Apoptosis regulator Bcl-2; test: Induction of BCl-2 dephosphorylation in human HL-60 cells at 5 to 15 uM measured after 24 hrs by coimmunoprecipitation method; format: cell-based; conditions: filed as modulator, dose microM 5-15, time 24.0 hrs; how it was run: as §1
[25] = target: T1, Apoptosis regulator Bcl-2; test: Induction of BCl-2 dephosphorylation in human HL-60 cells assessed as increase in Bax expression at 5 to 15 uM measured after 24 hrs by coimmunoprecipitation method; format: cell-based; conditions: filed as modulator, dose microM 5-15, time 24.0 hrs; how it was run: as §1
Bcl-2-like protein 1 [26] = target: T2, Bcl-2-like protein 1; test: Effect on Bcl-xl phosphorylation in human HL-60 cells at 1 to 30 uM by Western blot analysis; conditions: dose microM 1-30

Structure (SMILES)	Ki [1]	Ki [2]	Ki (Bcl-2-like protein 1 [3])	Ki [4]	EC50 (HL-60)	EC50 (OCI-AML-3)	EC50 (KG-1)	EC50 (MCF7)	other results
N#CC1=C(NCCC(=O)O)c2ccc(Sc3ccc(Br)cc3)c3cccc(c23)C1=O	1.27 µM	1.44 µM	–	–	–	–	–	–	–
N#CC1=C(C#N)c2ccc(Sc3ccc(Br)cc3)c3cccc(c23)C1=O	0.85 µM	1.67 µM	0.75 µM	0.49 µM	–	–	–	–	–
N#CC1=C(NCCC(=O)NCc2ccccc2)c2ccc(Sc3ccc(Br)cc3)c3cccc(c23)C1=O	1.05 µM	1.88 µM	1.11 µM	0.56 µM	21.7 µM	22.3 µM	16.8 µM	18.5 µM	Activity [5]: inactive; Activity [6]: inactive; Activity [7]: inactive; Activity [8]: inactive
CC1(C)CCC(CN2CCN(c3ccc(C(=O)NS(=O)(=O)c4ccc(NCC5CCOCC5)c([N+](=O)[O-])c4)c(Oc4cnc5[nH]ccc5c4)c3)CC2)=C(c2ccc(Cl)cc2)C1 [VENETOCLAX]	–	–	–	–	8.1 µM	6.8 µM	0.85 µM	1.35 µM	Kd [9]: 0.0045 µM; Kd [10]: 0.0055 µM; Activity [11]: inactive; Activity [12]: inactive; Activity [13]: inactive; Activity [14]: inactive
CCCCNC1=C(C#N)C(=O)c2cccc3c(Sc4ccc(Br)cc4)ccc1c23	0.21 µM	0.15 µM	0.55 µM	0.35 µM	16.9 µM	15.4 µM	2.7 µM	3.1 µM	Ratio EC50 [15]: 5; Ratio EC50 [16]: 5; Ratio EC50 [17]: 5; Ratio EC50 [18]: 5; Activity [5]: inactive; Activity [6]: inactive; Activity [7]: inactive; Activity [8]: inactive; Activity [19]: inactive
CC[C@H](C)[C@H](NC(=O)[C@H](CCCNC(=N)N)NC(=O)[C@H](CCCNC(=N)N)NC(=O)[C@H](CC(C)C)NC(=O)[C@H](CS)NC(=O)[C@H](CCC(=O)O)NC(=O)[C@H](CO)NC(=O)[C@H](CC(C)C)NC(=O)[C@H](CCCCN)NC(=O)[C@H](CCCCN)NC(=O)[C@@H](NC(=O)[C@H](CO)NC(=O)[C@H](C)NC(=O)[C@H](CC(=O)O)NC(=O)[C@H](CCC(N)=O)NC(=O)[C@@H]1CCCN1C(=O)[C@@H]1CCCN1C(=O)[C@@H](N)CCC(N)=O)[C@@H](C)O)C(=O)NCC(=O)N[C@@H](CC(=O)O)C(=O)N[C@@H](CCC(=O)O)C(=O)N[C@@H](CC(C)C)C(=O)N[C@@H](CC(=O)O)C(=O)N[C@@H](CO)C(=O)N[C@@H](CC(N)=O)C(=O)N[C@@H](CCSC)C(=O)N[C@@H](CCC(=O)O)C(=O)N[C@@H](CC(C)C)C(=O)N[C@@H](CCC(N)=O)C(=O)N[C@@H](CCCNC(=N)N)C(=O)N[C@@H](CCSC)C(=O)N[C@H](C(=O)N[C@@H](C)C(=O)N[C@@H](CC(=O)O)C(=O)N[C@H](C(=O)N[C@@H](CC(=O)O)C(=O)O)C(C)C)[C@@H](C)CC	–	–	–	–	–	–	–	–	Kd [20]: 0.0196 µM; Kd [21]: 0.0021 µM; Kd [22]: 0.0155 µM; Kd [23]: 0.0162 µM
N#CC1=C(NCCC(=O)NCc2ccccc2C(=O)O)c2ccc(Sc3ccc(Br)cc3)c3cccc(c23)C1=O	1.35 µM	1.75 µM	–	–	–	–	–	–	–
CN(C)c1ccc(CNC(=O)CCNC2=C(C#N)C(=O)c3cccc4c(Sc5ccc(Br)cc5)ccc2c34)cc1	4.32 µM	0.84 µM	–	–	–	–	–	–	–
N#CC1=C(NCc2ccc(C(=O)O)cc2)c2ccc(Sc3ccc(Br)cc3)c3cccc(c23)C1=O	0.78 µM	0.94 µM	–	–	–	–	–	–	–
N#CC1=C(NCCC(=O)NCCOCCO)c2ccc(Sc3ccc(Br)cc3)c3cccc(c23)C1=O	0.81 µM	0.77 µM	–	–	–	–	–	–	–
N#CC1=C(NCCC(=O)NCc2ccc(C(=O)O)cc2)c2ccc(Sc3ccc(Br)cc3)c3cccc(c23)C1=O	0.16 µM	1.65 µM	0.81 µM	0.32 µM	3.8 µM	4 µM	4.9 µM	5.5 µM	Activity [24]: Active; Activity ([5]; filed as modulator): Active; Activity [25]: Active; Activity ([6]; filed as modulator): Active; Activity (Bcl-2-like protein 1 [26]): inactive
CC1(C)CCC(c2ccc(Cl)cc2)=C(CN2CCN(c3ccc(C(=O)NS(=O)(=O)c4ccc(N[C@H](CCN5CCOCC5)CSc5ccccc5)c(S(=O)(=O)C(F)(F)F)c4)cc3)CC2)C1 [NAVITOCLAX]	–	–	–	–	–	–	–	–	Kd [9]: 0.0278 µM; Kd [10]: 0.0306 µM
N#CC1=C(NCCC(=O)NCc2cccc(C(=O)O)c2)c2ccc(Sc3ccc(Br)cc3)c3cccc(c23)C1=O	1.02 µM	1.67 µM	–	–	–	–	–	–	–
